# Experimental data pooled from the literature.
# Lines come from different studies, so protocols differ.
# Target: Interleukin-1 receptor-associated kinase 4 (IRAK4, Homo sapiens, UniProt Q9NWZ3)
# Sequence (Q9NWZ3 1-460, as in one of the studies): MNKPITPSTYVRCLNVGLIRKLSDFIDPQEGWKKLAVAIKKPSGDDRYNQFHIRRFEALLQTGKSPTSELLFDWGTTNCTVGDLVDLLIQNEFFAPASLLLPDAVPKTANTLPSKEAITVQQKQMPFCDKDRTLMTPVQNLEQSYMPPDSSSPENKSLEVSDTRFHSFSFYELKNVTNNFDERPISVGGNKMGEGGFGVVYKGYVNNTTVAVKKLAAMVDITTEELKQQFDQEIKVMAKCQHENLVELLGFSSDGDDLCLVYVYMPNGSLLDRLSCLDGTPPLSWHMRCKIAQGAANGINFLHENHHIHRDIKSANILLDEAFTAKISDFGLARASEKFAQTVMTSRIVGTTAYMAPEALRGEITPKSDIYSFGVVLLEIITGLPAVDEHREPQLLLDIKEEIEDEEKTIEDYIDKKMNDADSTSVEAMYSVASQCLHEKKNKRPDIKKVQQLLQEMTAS
Structure (SMILES),effect on,mode,method,tested at,measurement,value
CCN(CC)CCNC(=O)c1c(C)[nH]c(/C=C2\C(=O)Nc3ccc(F)cc32)c1C,enzyme activity,inhibitor,,0.3 µM,inhibition,28%
O=C1Nc2ccc(Cl)cc2C1=Cc1cc(Cl)c(O)c(Cl)c1,cell-free assay,,,0.5 µM,remaining signal,101%
COc1cc2nccc(Oc3ccc(NC(=O)c4c5n(n(-c6ccc(F)cc6)c4=O)CCCC5)cc3)c2cc1OC,enzyme activity,inhibitor,,0.1 µM,inhibition,-19%
CCC(=O)N[C@H]1CC[C@@H](C(=O)N(C)c2ccc(-c3nc4ccccc4o3)cc2)C1,cell-free assay,,competition with immobilised ligand,1 µM,remaining binding,87%
COc1cc(/C=C/C(=O)CC(=O)/C=C/c2ccc(O)c(OC)c2)ccc1O,enzyme activity,inhibitor,,1 µM,activity vs control,71%
Cc1cc(C)c(-n2ccn3nc(-c4cccnc4)cc23)cc1NC(=O)c1cc(C#N)cc(S(F)(F)(F)(F)F)c1,cell-free assay,,competition with immobilised ligand,0.1 µM,remaining binding,100%
COc1cc2ncnc(Nc3ccc(Oc4ccccc4)c(C)c3C)c2cc1OC,enzyme activity,inhibitor,,1 µM,inhibition,-4%
c1ccc(N2CCN(Cc3nc4ccccc4[nH]3)CC2)nc1,binding,,competition with immobilised ligand,1 µM,remaining binding,100%
Cc1ccc(C(=O)Nc2ccc(CN3CCN(C)CC3)c(C(F)(F)F)c2)cc1C#Cc1cnc2cccnn12,enzyme activity,inhibitor,,23.5 nM,remaining activity,91%
FC(F)(F)Oc1cccc(-c2cnc3ccc(-c4ccncc4)nn23)c1,enzyme activity,inhibitor,radiometric,1 µM,activity vs control,12%
FC(F)c1nc2ccccc2n1-c1nc(N2CCOCC2)nc(N2CCOCC2)n1,enzyme activity,inhibitor,,10 µM,remaining activity,102%
CCCS(=O)(=O)Nc1ccc(F)c(C(=O)c2c[nH]c3ncc(-c4ccc(Cl)cc4)cc23)c1F,enzyme activity,inhibitor,,1 µM,inhibition,< 10%
N#CCCc1ccc2c(c1)-c1[nH]c3ccc([N+](=O)[O-])cc3c1CC(=O)N2,cell-free assay,,,0.5 µM,remaining signal,155%
F[C@@H]1CCN(c2nccc(-c3cnn4ncccc34)n2)C1,binding,,,1 µM,remaining binding,100%
CN1CC(Oc2cnc(C#N)cc2-c2ccn3nc(NC(=O)C4CC4)cc3c2)C1,enzyme activity,inhibitor,,1 µM,inhibition,1%
C[C@H](c1cccc(C#N)c1)n1cc(Cl)cc(C(N)=O)c1=N,cell-free assay,,competition with immobilised ligand,1 µM,remaining binding,82%
CNc1cccc2cc(C(=O)Nc3ccc(C(=O)O)cc3)c(=O)[nH]c12,enzyme activity,inhibitor,,10 µM,inhibition,7.7%
CNC(=O)c1ccc(Nc2ncc(C(F)(F)F)c(NCc3nccnc3N(C)S(C)(=O)=O)n2)cc1,cell-free assay,,competition with immobilised ligand,0.1 µM,remaining binding,92%
Cc1ccc(NC(=O)c2ccc(C)c(C(F)(F)F)c2)cc1C#Cc1nn(C2CCC(O)CC2)c2ncnc(N)c12 (stereo not shown),cell-free assay,,,10 µM,remaining signal,101%
CC(C)(C)c1nc2c(s1)c1nc(N)ncc1c1ccc(NS(=O)(=O)c3c(F)cccc3F)c(F)c12,enzyme activity,inhibitor,radiometric,1 µM,remaining activity,90%
O=C(Nc1cnn(-c2csc(C(=O)NC3COC3)c2)c1)Nc1ccccc1Cl,enzyme activity,inhibitor,,5 µM,remaining activity,92.1%
CC1=C(C#N)C(c2ccc3c(c2)c(NC(=O)c2ccccc2C)nn3C)C(C#N)=C(C)N1,cell-free assay,,competition with immobilised ligand,1 µM,remaining binding,7.5%
CN(C)C1CCN(CC#Cc2nn(C3CCCC3)c3nc(NCc4ccccc4)ncc23)C1 (stereo not shown),enzyme activity,inhibitor,FRET,0.1 µM,inhibition,0%
Cc1sc(C(=O)NC2COC2)cc1-n1cc(NC(=O)Nc2c(F)cccc2Cl)cn1,enzyme activity,inhibitor,,10 µM,remaining activity,103%
CS(=O)(=O)N1CCCC(NC(=O)[C@H](CCC2CCCCC2)NC(=O)c2ccc(CNC(=O)c3cnc4ccccn34)cc2)C1 (stereo partly shown),cell-free assay,,competition with immobilised ligand,0.1 µM,remaining binding,100%
Oc1cccc(-c2nc(N3CCOCC3)c3oc4ncccc4c3n2)c1,enzyme activity,inhibitor,,10 µM,remaining activity,119%
CC/C(=N\NC(=O)NCc1cccc(O)c1)c1ccc(O)c(C)c1O,enzyme activity,inhibitor,,0.1 µM,inhibition,-0.4%
Oc1cccc(-c2nc(N3CCOCC3)c3oc4ncccc4c3n2)c1,cell-free assay,,,0.5 µM,remaining signal,104%
Nc1cnc(N2CCc3cc(S(=O)(=O)Nc4c(F)cc(Cl)cc4F)cc(N4CCCC4=O)c32)nc1,cell-free assay,,competition with immobilised ligand,1 µM,remaining binding,100%
O=C1NC(=O)c2cc(Nc3ccc(F)cc3)c(Nc3ccc(F)cc3)cc21,cell-free assay,,,0.5 µM,remaining signal,98.1%
CS(=O)(=O)Nc1cccc(-c2csc(NC(=O)CSc3nc4nccnc4c(=O)n3CCc3ccccc3)n2)c1,enzyme activity,inhibitor,,10 µM,inhibition,7%
